Reference: ChEMBL document CHEMBL1799916, “Novel 3,5-bis(bromohydroxybenzylidene)piperidin-4-ones as coactivator-associated arginine methyltransferase 1 inhibitors: enzyme selectivity and cellular activity” (J Med Chem, 2011)
Activity calls are given as the source filed them. The rule behind the calls is not given here.

What was measured:
[1] = biological target: T1, Histone-arginine methyltransferase CARM1 (Homo sapiens) (UniProt Q86X55); assay: Inhibition of CARM1-mediated methylation of PABP1 at 20 uM after 90 mins by scintillation counting in presence of S-adenosyl-l-[methyl-3H]methionine
T1 sequence (whole entry): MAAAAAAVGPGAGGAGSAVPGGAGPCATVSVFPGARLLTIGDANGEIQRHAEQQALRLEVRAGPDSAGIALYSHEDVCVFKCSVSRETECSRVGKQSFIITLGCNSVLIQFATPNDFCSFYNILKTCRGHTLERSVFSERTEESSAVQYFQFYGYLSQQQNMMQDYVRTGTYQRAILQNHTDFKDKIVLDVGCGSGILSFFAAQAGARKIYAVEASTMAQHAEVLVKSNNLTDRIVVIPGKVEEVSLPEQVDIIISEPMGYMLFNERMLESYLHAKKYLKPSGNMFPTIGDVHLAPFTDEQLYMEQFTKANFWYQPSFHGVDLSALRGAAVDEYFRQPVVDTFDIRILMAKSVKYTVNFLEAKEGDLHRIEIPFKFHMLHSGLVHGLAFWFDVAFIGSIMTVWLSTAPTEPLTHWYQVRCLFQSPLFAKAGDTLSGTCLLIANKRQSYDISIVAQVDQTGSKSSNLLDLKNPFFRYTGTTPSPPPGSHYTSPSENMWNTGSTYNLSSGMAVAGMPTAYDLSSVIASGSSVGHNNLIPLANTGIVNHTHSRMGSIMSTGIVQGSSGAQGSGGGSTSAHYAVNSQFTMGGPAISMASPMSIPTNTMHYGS
In short: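 Recombinant CARM1 with PABP1 substrate in PBS pH 7.4 containing [³H]AdoMet, compound at 20 μM. Incubated 90 min at 30 °C, then SDS-PAGE, PVDF transfer and overnight film fluorography. Substrate bands cut out for scintillation counting.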

[2] = biological target: Protein arginine N-methyltransferase 1 (Homo sapiens, UniProt Q99873); assay: Inhibition of PRMT1-mediated methylation of NPL3 after 90 mins by scintillation counting in presence of S-adenosyl-l-[methyl-3H]methionine
[3] = biological target: T2, Histone-arginine methyltransferase CARM1 (Homo sapiens, UniProt Q86X55); assay: Inhibition of CARM1-mediated methylation of PABP1 after 90 mins by scintillation counting in presence of S-adenosyl-l-[methyl-3H]methionine
T2 sequence (Q86X55 whole entry): T1 sequence (whole entry)

[4] = biological target: T3, Histone-lysine N-methyltransferase SETD7 (Homo sapiens, UniProt Q8WTS6); assay: Inhibition of SET7-mediated methylation of histone H3 after 90 mins by scintillation counting in presence of S-adenosyl-l-[methyl-3H]methionine
T3 sequence (Q8WTS6 whole entry): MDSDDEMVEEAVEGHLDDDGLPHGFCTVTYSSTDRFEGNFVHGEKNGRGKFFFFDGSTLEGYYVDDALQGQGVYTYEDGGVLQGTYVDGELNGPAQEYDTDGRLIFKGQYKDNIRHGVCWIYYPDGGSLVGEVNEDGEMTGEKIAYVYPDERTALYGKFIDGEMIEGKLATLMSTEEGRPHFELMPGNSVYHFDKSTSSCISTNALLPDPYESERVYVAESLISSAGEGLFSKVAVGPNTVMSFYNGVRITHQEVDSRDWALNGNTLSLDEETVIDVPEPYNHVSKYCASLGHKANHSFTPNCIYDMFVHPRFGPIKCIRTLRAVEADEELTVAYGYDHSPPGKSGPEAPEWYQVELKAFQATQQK

Sequence of Protein arginine N-methyltransferase 1 (Q99873 whole entry): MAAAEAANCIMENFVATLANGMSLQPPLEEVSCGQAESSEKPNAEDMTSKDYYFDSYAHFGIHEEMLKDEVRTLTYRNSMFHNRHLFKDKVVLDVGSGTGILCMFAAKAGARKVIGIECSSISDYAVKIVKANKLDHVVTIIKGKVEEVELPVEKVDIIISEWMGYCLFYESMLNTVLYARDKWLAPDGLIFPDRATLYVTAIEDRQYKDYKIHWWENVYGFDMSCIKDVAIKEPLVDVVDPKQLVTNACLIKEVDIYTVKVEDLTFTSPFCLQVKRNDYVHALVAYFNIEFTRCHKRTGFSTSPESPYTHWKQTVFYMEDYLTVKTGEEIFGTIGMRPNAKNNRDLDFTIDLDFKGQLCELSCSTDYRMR

| inhibition [1] | IC50 [2] [µM] | IC50 [3] [µM] | IC50 [4] [µM] | SMILES |
| --- | --- | --- | --- | --- |
| inactive |  |  |  | COc1ccccc1CN1C/C(=C\c2ccc(O)c(Br)c2)C(=O)/C(=C/c2ccc(O)c(Br)c2)C1 |
|  | > 667 | 12.2 | > 600 | O=C1/C(=C/c2ccc(O)c(Br)c2)CN(Cc2ccc(Cl)cc2)C/C1=C\c1ccc(O)c(Br)c1 |
| inactive | > 667 | 16 | > 667 | O=C1/C(=C/c2ccc(O)c(Br)c2)CN(CCCc2ccccc2)C/C1=C\c1ccc(O)c(Br)c1 |
| inactive | > 667 | 11.9 | > 333 | Cc1ccc(CN2C/C(=C\c3ccc(O)c(Br)c3)C(=O)/C(=C/c3ccc(O)c(Br)c3)C2)cc1 |
| inactive |  |  |  | COc1ccc(CN2C/C(=C\c3ccc(O)c(Br)c3)C(=O)/C(=C/c3ccc(O)c(Br)c3)C2)cc1 |
|  | > 667 | 12.5 | > 667 | O=C1/C(=C/c2ccc(O)c(Br)c2)CN(Cc2ccccc2Cl)C/C1=C\c1ccc(O)c(Br)c1 |
|  | > 667 | 14.8 | > 667 | O=C1/C(=C/c2ccc(O)c(Br)c2)CN(CCc2ccccc2)C/C1=C\c1ccc(O)c(Br)c1 |
| inactive |  |  |  | COc1cccc(CN2C/C(=C\c3ccc(O)c(Br)c3)C(=O)/C(=C/c3ccc(O)c(Br)c3)C2)c1 |
|  | > 667 | 10.3 | > 667 | Cc1ccccc1CN1C/C(=C\c2ccc(O)c(Br)c2)C(=O)/C(=C/c2ccc(O)c(Br)c2)C1 |
